Source: ChEMBL document CHEMBL1121880, “Synthesis and antiviral activity of 5-[(cyanomethylene)oxy]-2'-deoxyuridine” (J Med Chem, 1981)
In brackets after ≈: the same amount, converted by molar mass.

Tests used:
Assay type in all cases: functional, cell-based
Details in all cases: Oryctolagus cuniculus
PRK [1] = experiment: Concentration required to reduce HSV-1(KOS) induced cytopathogenicity by 50% was measured by the addition of [Me-3H]-dThd
PRK [2] = experiment: Concentration required to reduce HSV-1(KOS) induced cytopathogenicity by 50% was measured by the addition of [1,'2'-3H]dUrd
Summary of the method: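 HSV-1 (KOS) cytopathogenicity in PRK cells (100 CCID50 inoculum) with dThd or dUrd, unlabelled, added together with test compound at 100 μg/mL final, the highest level not itself inhibiting virus replication. CPE scored at 100% destruction in untreated infected controls; IC50 = concentration halving cytopathogenicity.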

PRK [3] = experiment: Concentration required to inhibit incorporation of [1,'2'-3H]dUrd into DNA of primary rabbit kidney (PRK) cells by 50%
Summary of the method: (§1)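 Uninfected primary rabbit kidney cells; IC50 = concentration reducing incorporation of [Me-3H]dThd or [1',2'-3H]dUrd into host cell DNA by 50%.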

PRK [4] = experiment: Concentration required to reduce HSV-2 induced cytopathogenicity by 50% in primary rabbit kidney (PRK) cells; 10-150
PRK [5] = experiment: Concentration required to inhibit incorporation of [Me-3H]-dThd into DNA of primary rabbit kidney (PRK) cells by 50%; summary of the method: as §1
PRK [6] = experiment: Concentration required to reduce TK-HSV-1 (B2006) induced cytopathogenicity by 50% in primary rabbit kidney (PRK) cells
PRK [7] = experiment: Concentration required to reduce HSV-1 induced cytopathogenicity by 50% in primary rabbit kidney (PRK) cells; 2-4
PRK [8] = experiment: Compound was evaluated for antiviral activity in rabbit kidney cells infected with vaccinia virus
PRK [9] = experiment: Concentration required to reduce HSV-1(KOS) induced cytopathogenicity by 50%
Summary of the method: (§2)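 PRK cell cultures infected with 100 CCID50 HSV-1 (KOS), then given varying compound concentrations right after virus adsorption, without added nucleoside.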

PRK [10] = experiment: Concentration required to reduce HSV-2 induced cytopathogenicity by 50% in primary rabbit kidney (PRK) cells; 7-40
PRK [11] = experiment: Concentration required to reduce HSV-1(KOS) induced cytopathogenicity by 50% was measured; summary of the method: as §2
PRK [12] = experiment: Concentration required to reduce HSV-1 induced cytopathogenicity by 50% in primary rabbit kidney (PRK) cells; 1-1.5
PRK [13] = experiment: Concentration required to reduce HSV-1(KOS) induced cytopathogenicity primary rabbit kidney by 50% was measured by the addition of [Me-3H]-dThd
PRK [14] = experiment: Concentration required to reduce HSV-1(KOS) induced cytopathogenicity in primary Rabbit by 50%
Summary of the method: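 Confluent primary rabbit kidney cell cultures inoculated with 100 CCID50 HSV-1 (KOS); varying compound concentrations added immediately after virus adsorption. Cytopathogenicity scored once virus-infected untreated controls reached 100% cell destruction; IC50 = concentration reducing cytopathogenicity by 50%.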

PRK [15] = experiment: Concentration required to reduce HSV-1(KOS) induced cytopathogenicity primary rabbit kidney by 50% was measured by the addition of [1,'2'-3H]dUrd
PRK [16] = experiment: Concentration required to reduce HSV-1 induced cytopathogenicity by 50% in primary rabbit kidney (PRK) cells
PRK [17] = experiment: Concentration required to reduce HSV-2 induced cytopathogenicity by 50% in primary rabbit kidney (PRK) cells; 0.2-0.4
PRK [18] = experiment: Concentration required to reduce HSV-2 induced cytopathogenicity by 50% in primary rabbit kidney (PRK) cells; 2-4
PRK [19] = experiment: Concentration required to reduce HSV-1 induced cytopathogenicity by 50% in primary rabbit kidney (PRK) cells; 4-10

`N#CCOc1cn([C@H]2C[C@H](O)[C@@H](CO)O2)c(=O)[nH]c1=O` was tested, and the IC50 (PRK [1]) was over 400 µg/mL, the IC50 (PRK [2]) was over 400 µg/mL and the IC50 (PRK [3]) was over 400 µg/mL. It also gave an IC50 (PRK [4]) of 10 µg/mL (≈ 35.3 µM), an IC50 (PRK [5]) of 400 µg/mL (≈ 1410 µM) and an IC50 (PRK [6]) of over 400 µg/mL. It also gave an IC50 (PRK [7]) of 2 µg/mL (≈ 7.06 µM), an IC50 (PRK [8]) of 150 µg/mL (≈ 530 µM) and an IC50 (PRK [9]) of 1.5 µg/mL (≈ 5.3 µM).
`C#CCOc1cn([C@H]2C[C@H](O)[C@@H](CO)O2)c(=O)[nH]c1=O` was tested, and the IC50 (PRK [10]) was 19 µg/mL (≈ 67.3 µM), the IC50 (PRK [11]) was 0.7 µg/mL (≈ 2.48 µM) and the IC50 (PRK [1]) was 400 µg/mL (≈ 1420 µM). It also gave an IC50 (PRK [2]) of 40 µg/mL (≈ 142 µM), an IC50 (PRK [3]) of 100 µg/mL (≈ 354 µM) and an IC50 (PRK [5]) of 200 µg/mL (≈ 709 µM). It also gave an IC50 (PRK [12]) of 1 µg/mL (≈ 3.54 µM), an IC50 (PRK [6]) of over 200 µg/mL and an IC50 (PRK [8]) of 20 µg/mL (≈ 70.9 µM).
Molecule `N#Cc1cn([C@H]2C[C@H](O)[C@@H](CO)O2)c(=O)[nH]c1=O` has an IC50 (PRK [3]) of 8 µg/mL (≈ 31.6 µM) and an IC50 (PRK [5]) of over 400 µg/mL.
`O=c1[nH]c(=O)n([C@H]2C[C@H](O)[C@@H](CO)O2)cc1F` [FLOXURIDINE] showed an IC50 (PRK [13]) of over 400 µg/mL, an IC50 (PRK [14]) of 1 µg/mL (≈ 4.06 µM) and an IC50 (PRK [15]) of 10 µg/mL (≈ 40.6 µM).
For `O=c1[nH]c(=O)n([C@H]2C[C@H](O)[C@@H](CO)O2)cc1I` [IDOXURIDINE], the IC50 (PRK [3]) was 0.3 µg/mL (≈ 0.847 µM), the IC50 (PRK [5]) was 1 µg/mL (≈ 2.82 µM) and the IC50 (PRK [16]) was 0.1 µg/mL (≈ 0.282 µM). The IC50 (PRK [6]) was 200 µg/mL (≈ 565 µM), the IC50 (PRK [8]) was 0.4 µg/mL (≈ 1.13 µM) and the IC50 (PRK [17]) was 0.2 µg/mL (≈ 0.565 µM).
`Nc1ncnc2c1ncn2[C@@H]1O[C@H](CO)[C@@H](O)[C@@H]1O` [VIDARABINE] showed an IC50 (PRK [11]) of 4 µg/mL (≈ 15 µM), an IC50 (PRK [1]) of 1 µg/mL (≈ 3.74 µM) and an IC50 (PRK [2]) of 1 µg/mL (≈ 3.74 µM). For the same molecule, the IC50 (PRK [3]) was 10 µg/mL (≈ 37.4 µM), the IC50 (PRK [5]) was 20 µg/mL (≈ 74.8 µM) and the IC50 (PRK [18]) was 3 µg/mL (≈ 11.2 µM). For the same molecule, the IC50 (PRK [6]) was 10 µg/mL (≈ 37.4 µM), the IC50 (PRK [8]) was 0.4 µg/mL (≈ 1.5 µM) and the IC50 (PRK [19]) was 7 µg/mL (≈ 26.2 µM).
